System: MS2 coat protein
Test: apparent Kd, MS2 coat protein; higher = weaker binding; RNA-MaP array; FMN 200 µM where present
Outline: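 The titrant was SNAP-549-labelled MS2 coat protein, run from 0.7 or 1.5 nM in doubling steps to 3 µM. It was applied to designs transcribed by stalled E. coli RNA polymerase on Illumina sequencing-chip clusters, without ligand first and then with constant ligand, in 100 mM Tris-HCl pH 7.5, 80 mM KCl, 4 mM MgCl2, BSA, DTT, yeast tRNA and Tween-20. The apparent Kd is the median of filtered per-cluster binding-curve fits, with green signal normalised to red-channel RNA signal and control-cluster median Fmax.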

[1] = designed as: ON switch for flavin mononucleotide, no ligand
[2] = ligand present: flavin mononucleotide, designed as: ON switch for flavin mononucleotide
[3] = designed as: OFF switch for flavin mononucleotide, no ligand
[4] = ligand present: flavin mononucleotide, designed as: OFF switch for flavin mononucleotide

## UUGUACGUCGUAGGAUAUGUAGGAUAUUCCUACAUGAGGAUCACCCAUGUUGACAUGGAAGAAGGACAGAAGGACGAUGUCCAU
[1]
  apparent Kd: 429 nM
[2]
  apparent Kd: 7.83 nM

## UUGUGAGAGCAGGAUAUCUUAUUUUUUUUUUGUGGAGAAGGGCUGACAUGAGGAUCACCCAUGUGGUCCUAGAU
[3]
  apparent Kd: 28.4 nM
[4]
  apparent Kd: 33.5 nM

## UUGUUAUAUGUAGGAUAUGCGUAUUAUUAUUAUGCAGAAGGACAUGAGGAUCACCCAUGUAUAUUAUUAUUAUAUAUUAUAUAU
[3]
  apparent Kd: 27.9 nM
[4]
  apparent Kd: 43.7 nM

## UUGUUGUAUGUAGGAUAUGCAUGUUAUUAUUAUGCAGAAGGACAUGAGGAUCACCCAUGUGUAUUAUUAUUAUAUAUUAUAUAU
[3]
  apparent Kd: 20.9 nM
[4]
  apparent Kd: 23.3 nM

## UUGUUUUUUGAGGAUAUGCGACGUUUUUUCGUCGUAGAAGGCGAUACAUGAGGAUCACCCAUGUUUAUGGGCAU
[3]
  apparent Kd: 124 nM
[4]
  apparent Kd: 169 nM

## UUUAACAGAGGAUAUGCGAAUAAAUAAAACUUUUUUUUUUAACAUGAGGAUCACCCAUGUAGAAGGCUGAUUUU
[3]
  apparent Kd: 45.7 nM
[4]
  apparent Kd: 47.7 nM

## UUUACAUGAGGAUCACCCAUGUAUGUCACCCAUGUGUGUAAUCAGGAUAUGAUAUCAAUAAUAAAUUAGAAGGGAUAACAUGAG
[1]
  apparent Kd: 59.5 nM
[2]
  apparent Kd: 75.1 nM

## UUUACAUGAGGAUCACCCAUGUCUGUCACACGUAUGUGCAAUCAGGAUAUGAUCUCAAGAAUGAAUUAGAAGGGAUAAAGAGAA
[1]
  apparent Kd: 212 nM
[2]
  apparent Kd: 250 nM

## UUUACAUGAGGAUCACCCAUGUUUAGAAAGAUUGGUUUAGGUGAGGAUAUACAUGAUAAUGAAUUGUAGAAGGCACUGGGUACA
[1]
  apparent Kd: 30.1 nM
[2]
  apparent Kd: 24 nM

## UUUAGUUCAGGAUAUGUAGAUUUUAACAUGAGGAUCACCCAUGUAGAUCCUGAAUUAACUACAGAAGGGAACAUUU
[3]
  apparent Kd: 19.8 nM
[4]
  apparent Kd: 88.6 nM

## UUUAUGUCAGGAUAUGAGUAGUAGAACAAUAGUACUACUACUCAGAAGGGACAUGAGGAUCACCCAUGUGCCUC
[3]
  apparent Kd: 35.2 nM
[4]
  apparent Kd: 291 nM

## UUUAUGUGAGGAUAUACGAAUAGUAAGUAAGUAUUACAGACGUAGAAGGCACAUGAGGAUCACCCAUGUGAACC
[3]
  apparent Kd: 38.5 nM
[4]
  apparent Kd: 78 nM

## UUUAUUAGUUAGAAGGCUUGAUGAAUUACAAUGGACAUGAGGAUCACCCAUGUGUAUUCAUGUUAAGAGGAUAUAGUCAUAUAU
[1]
  apparent Kd: 30.2 nM
[2]
  apparent Kd: 20.2 nM

## UUUAUUUAGGCAGGAUAUACAUGUAUAUAUAUUUCUUUAUAUCUUAUUACAUGAGGAUCACCCAUGUAGAAGGGCCUUCUUAUA
[3]
  apparent Kd: 26.7 nM
[4]
  apparent Kd: 30.6 nM

## UUUAUUUUUACAGGAUAUCAUCUAUAUAACUCAUGCAAAUGUUUACAUGAGGAUCACCCAUGUUAUGAGAAGGGUAUUGAAACA
[1]
  apparent Kd: 361 nM
[2]
  apparent Kd: 216 nM

## UUUCAGUCAGGAUAUCGUUAAUUUAAUUGUUUGUUUUAGUUCGAGAAGGGACAUGAGGAUCACCCAUGUACUUU
[3]
  apparent Kd: 20 nM
[4]
  apparent Kd: 20 nM

## UUUCCACAUGAGGAUCACCCAUGUAAGGAUAUGUAGCGCGGGCUGGUGUCCGAGUGUUACAGAAGGUGCUGGCG
[3]
  apparent Kd: 26.3 nM
[4]
  apparent Kd: 33.7 nM

## UUUCCCUGUGUGAGGAUAUACUUGUUUGGGUUUUUGUAGAAGGCACAUGAGGAUCACCCAUGUACUCUGUCCUG
[3]
  apparent Kd: 25.3 nM
[4]
  apparent Kd: 30.6 nM

## UUUCCCUGUGUGAGGAUAUACUUGUUUGGGUUUUUGUAGAAGGCACAUGAGGAUCACCCAUGUACUCUGUCGUG
[3]
  apparent Kd: 23.3 nM
[4]
  apparent Kd: 55.8 nM

## UUUCCGCGAGGAUAUGCGGGUUGUGCUUUUCAUUUUUUAUAACAUGAGGAUCACCCAUGUAGAAGGUGCUUCUU
[3]
  apparent Kd: 186 nM
[4]
  apparent Kd: 166 nM

## UUUCGGUGGCUGGAGGAUAUCCUGGUUGUUACAUGAGGAUCACCCAUGUGCCGCGCGGUGCGCUGGGAGAAGGCCGGCGGCCCUU
[1]
  apparent Kd: 37.7 nM
[2]
  apparent Kd: 16.1 nM

## UUUCUACAUGAGGAUCACCCAUGUCAACAAAGUCGAGGAUAUGGGCAUAUUAUCUUAUUUCCAGAAGGCGAUUUCU
[1]
  apparent Kd: 145 nM
[2]
  apparent Kd: 29.5 nM

## UUUGCAUUCCGAGGAUAUUCAUAUAAUAAAUAAACAUGAGGAUCACCCAUGUGGCGAAAGCCUAGGGAGAAGGCGGUAUGCUUU
[1]
  apparent Kd: 155 nM
[2]
  apparent Kd: 26.8 nM

## UUUGCAUUCCGAGGAUAUUCAUUUAAUGACUUCACAUGAGGAUCACCCAUGUGGCGAUAGCGCCGGGAGAAGGCGGUUUGCUUU
[1]
  apparent Kd: 23.1 nM
[2]
  apparent Kd: 25.7 nM

## UUUGUCAUCGAGAAGGCCUCAACAUGAGGAUCACCCAUGUUGUAAUAUGGGAGGAUAUCGAUGAUACAGCUACGUUUCGUAGGG
[1]
  apparent Kd: 18.1 nM
[2]
  apparent Kd: 5.6 nM

## UUUGUUUUGGUAGGAUAUACUUUUAUUUUCUCUUUCCUUACAUGAGGAUCACCCAUGUUUACAUUGUAGAAGGACCACUUUGUU
[3]
  apparent Kd: 20.8 nM
[4]
  apparent Kd: 18.8 nM

## UUUUAACAUGAGGAUCACCCAUGUGAGGAUAUCGAAAUUUAUAUUAAUAUUAAUAUAUCGAGAAGGCACAUUUU
[3]
  apparent Kd: 79.8 nM
[4]
  apparent Kd: 104 nM

## UUUUAACAUGAGGAUCACCCAUGUGAGGAUAUCGAAAUUUAUAUUAAUAUUAAUAUUUCGAGAAGGCACAUUUU
[3]
  apparent Kd: 142 nM
[4]
  apparent Kd: 154 nM

## UUUUAACAUGAGGAUCACCCAUGUGAGGAUAUCGAAAUUUAUAUUAAUAUUAAUUUUACGAGAAGGCACAUUUU
[3]
  apparent Kd: 112 nM
[4]
  apparent Kd: 100 nM

## UUUUAACAUGAGGAUCACCCAUGUGAGGAUAUCGAAAUUUAUAUUAAUAUUAUUAAAUCGAGAAGGCACAUUUU
[3]
  apparent Kd: 102 nM
[4]
  apparent Kd: 97.4 nM

## UUUUAACAUGAGGAUCACCCAUGUGAGGAUAUCGAAAUUUAUAUUAAUAUUAUUAUAACGAGAAGGCACAUUUU
[3]
  apparent Kd: 66.5 nM
[4]
  apparent Kd: 82.9 nM

## UUUUAACAUGAGGAUCACCCAUGUGAGGAUAUCGAAAUUUAUAUUAAUAUUUAUUAAACGAGAAGGCACAUUUU
[3]
  apparent Kd: 82.2 nM
[4]
  apparent Kd: 80.7 nM

## UUUUAACAUGAGGAUCACCCAUGUGAGGAUAUCGAAAUUUAUAUUAAUAUUUAUUAUUCGAGAAGGCACAUUUU
[3]
  apparent Kd: 152 nM
[4]
  apparent Kd: 167 nM

## UUUUAACAUGAGGAUCACCCAUGUGAGGAUAUCGAAAUUUAUAUUAAUAUUUUUAAAUCGAGAAGGCACAUUUU
[3]
  apparent Kd: 121 nM
[4]
  apparent Kd: 109 nM

## UUUUAACAUGAGGAUCACCCAUGUGAGGAUAUCGAAAUUUAUAUUUAUAUUAAUAAAUCGAGAAGGCACAUUUU
[3]
  apparent Kd: 117 nM
[4]
  apparent Kd: 117 nM

## UUUUAACAUGAGGAUCACCCAUGUGAGGAUAUCGAAAUUUAUAUUUAUAUUUAUAUAACGAGAAGGCACAUUUU
[3]
  apparent Kd: 72.4 nM
[4]
  apparent Kd: 87.6 nM

## UUUUAACAUGAGGAUCACCCAUGUGAGGAUAUCGAUUUUUAUAUUAAUAUUAAUAAAACGAGAAGGCACAUUUU
[3]
  apparent Kd: 123 nM
[4]
  apparent Kd: 79.3 nM

## UUUUAAUAAGAGAAGGAGGACUUCAUGAGGAUCACCCAUGUGUUAGUACUUAGGAUAUUUAAUAACAUGAGGAUCACCCAUGUC
[1]
  apparent Kd: 44.1 nM
[2]
  apparent Kd: 43 nM

## UUUUACGAAGGAUAUACAUUUUUUUUAUUAUUUUCAUUAUUACAUGAGGAUCACCCAUGUAGAAGGUCGAUUUU
[3]
  apparent Kd: 24.3 nM
[4]
  apparent Kd: 23.7 nM

## UUUUAGAGAGGAUAUAUAAAGUGAAACAUGAGGAUCACCCAUGUAAUUUUAUGGAUGUAAAUAGAAGGCUCAUUUA
[3]
  apparent Kd: 33.3 nM
[4]
  apparent Kd: 28.6 nM

## UUUUAGCAAGGAUAUACAUUUUUUUUAUUAUCCUCAUUAUUACAUGAGGAUCACCCAUGUAGAAGGUGCAUUUU
[3]
  apparent Kd: 75.9 nM
[4]
  apparent Kd: 81.5 nM

## UUUUAGUCAGGAUAUACAUGAGGAUCACCCAUGUAAAAUUUUAGUUUAAUUUGAAUGUGUAGAAGGGACAUUUU
[3]
  apparent Kd: 24.7 nM
[4]
  apparent Kd: 22.9 nM

## UUUUAGUGAGGAUAUGUGGCUUCGAUCGUGAGAUCGAGGCUACAGAAGGCACAUGAGGAUCACCCAUGUUCCUA
[3]
  apparent Kd: 16.6 nM
[4]
  apparent Kd: 81.7 nM

Source: the EternaBench riboswitch data
